Reference: ChEMBL document CHEMBL2093137, “WHO-TDR NTD Screening”
≈ marks a conversion by molar mass, not a printed value.

Legend:
Plasmodium falciparum K1 = test: WHO-TDR: Malaria; format: functional, organism-based, Homo sapiens; settings: Erythrocyte
Procedure, shortened: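 Life Chemicals supplied the diverse library of 10,000 compounds, which had been filtered for drug-likeness and reactive groups. Each was screened against the K1 strain of Plasmodium falciparum at its intra-erythrocytic stage in human red blood cells, using previously published standard procedures and a reference drug as positive control. The table reports IC50 for antiplasmodial potency.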

Trypanosoma cruzi = test: WHO-TDR: Chagas disease; format: functional, organism-based, Homo sapiens; settings: MRC5
Procedure, shortened: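 A diverse library of 10,000 compounds from Life Chemicals, filtered for drug-likeness and reactive groups, was screened against intracellular amastigotes of Trypanosoma cruzi Tulahuen CL2 beta-galactosidase strain. The parasites were grown in MRC-5SV2 human lung fibroblast host cells, and a reference drug served as positive control under previously published standard procedures. Antiparasitic potency is given as IC50.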

[1] = system: Trypanosoma brucei brucei; test: WHO-TDR: Human African Trypanosomiasis (HAT); format: functional, organism-based; settings: Squib-427
Procedure, shortened: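 Following previously published standard procedures, with reference drugs as positive controls, a whole-organism assay was run against bloodstream-form Trypanosoma brucei, Squib 427 strain. The compounds, 10,000 in all, came from a diverse Life Chemicals library filtered for drug-likeness and reactive groups. Reported values are IC50 for antiparasitic potency.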

Leishmania infantum = test: WHO-TDR: Leishmaniasis; format: functional, organism-based, Mus musculus; settings: Macrophage
Procedure, shortened: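 IC50 values describe antiparasitic potency in this whole-organism screen. Leishmania infantum MHOM/MA(BE)/67 amastigotes were tested inside murine peritoneal macrophages against a 10,000-compound diverse Life Chemicals library. A reference drug served as positive control.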

[2] = WHO-TDR: Cytotoxicity; format: toxicity, cell-based; settings: human, MRC5 cells
Onchocerca ochengi = test: WHO-TDR: Onchocerciasis; format: functional; design: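 at 12.5 µM on microfilariae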
Procedure, shortened: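 Values are reported as percent inhibition and as IC50. They come from a whole-organism screen of a 10,000-compound diverse Life Chemicals library against microfilariae of Onchocerca ochengi or Onchocerca lienalis. The screen followed previously published standard procedures, with reference drugs as positive controls.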

Brugia malayi = test: WHO-TDR: Lymphatic Filariasis; format: functional; design: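 tested at 10 µM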
Procedure, shortened: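 Values are percent inhibition and IC50 from a whole-organism screen against Brugia malayi microfilariae. The compounds, 10,000 in all, came from a diverse Life Chemicals library filtered for drug-likeness and reactive groups.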

Structure (SMILES)	IC50 (Plasmodium falciparum K1) [µg/mL]	IC50 [1] [µg/mL]	IC50 (Leishmania infantum) [µg/mL]	IC50 (Trypanosoma cruzi) [µg/mL]	IC50 [2] [µg/mL]	% Inhibition (Onchocerca ochengi) [%]	% Inhibition (Brugia malayi) [%]
CCOC(=O)N1CCN(C(=O)Nc2nc(CC(=O)Nc3nc4ccccc4s3)cs2)CC1	> 14.2	> 14.2	> 14.2	> 14.2	> 14.2	100	20
O=C(Cc1csc(SCc2ccncc2)n1)N1CCN(c2ccccc2)CC1	> 12.3	> 12.3	> 12.3	4.2 (≈ 10.2 µM)	> 12.3	100	0
CN(C)c1ccc(NC(=O)Cc2csc(SCc3ccncc3)n2)cc1	> 11.5	> 11.5	3.65 (≈ 9.49 µM)	3.47 (≈ 9.03 µM)	> 11.5	100	0
FC(F)(F)c1ccc(Nc2ncnc3[nH]ncc23)cc1	> 8.38	3.19 (≈ 11.4 µM)	> 8.38	2.72 (≈ 9.73 µM)	> 8.38	100	0
FC(F)Sc1ccc(Nc2ncnc3[nH]ncc23)cc1	> 8.8	> 8.8	> 8.8	> 8.8	> 8.8	100	0
CC(C)c1ccc(Nc2ncnc3[nH]ncc23)cc1	> 7.6	> 7.6	5.18 (≈ 20.4 µM)	4.44 (≈ 17.5 µM)	> 7.6	100	0
c1ccc2c(c1)CCN(c1ncnc3[nH]ncc13)C2	> 7.54	> 7.54	> 7.54	> 7.54	> 7.54	100	0
c1ccc2c(CCNc3ncnc4[nH]ncc34)c[nH]c2c1	> 8.35	> 8.35	> 8.35	2.44 (≈ 8.76 µM)	> 8.35	100	0
CCOC(=O)N1CCN(C(=O)Nc2nc(CC(=O)Nc3ccc(F)c(F)c3)cs2)CC1	> 13.6	> 13.6	> 13.6	> 13.6	> 13.6	100	20
CCOC(=O)N1CCC(NC(=O)CCc2csc(NC(=O)c3ccccc3)n2)CC1	10.6 (≈ 24.6 µM)	> 12.9	> 12.9	> 12.9	4.08 (≈ 9.49 µM)	100	0
COc1ccc(S(=O)(=O)Nc2cc(C)nn2C2CCS(=O)(=O)C2)cc1C (stereo not drawn)	> 12	> 12	> 12	> 12	> 12	100	0
O=C(NCCNc1ccc(Nc2cccnc2)nn1)c1cccc(C(F)(F)F)c1	9.79 (≈ 24.3 µM)	> 12.1	> 12.1	> 12.1	> 12.1	100	0
COc1ccc(-c2cn3c(C(=O)Nc4ccc(OC(F)(F)F)cc4)csc3n2)cc1	4.41 (≈ 10.2 µM)	4.11 (≈ 9.49 µM)	4.21 (≈ 9.71 µM)	3.69 (≈ 8.5 µM)	1.79 (≈ 4.14 µM)	100	0
COc1cccc(-c2cn3c(C(=O)N4CCN(c5ccccc5OC)CC4)csc3n2)c1	> 13.5	> 13.5	6.97 (≈ 15.5 µM)	6.97 (≈ 15.5 µM)	2.13 (≈ 4.76 µM)	100	0
COc1ccc(-c2cn3c(C(=O)Nc4ccccc4F)csc3n2)cc1	> 11	> 11	> 11	> 11	> 11	100	0
COc1ccc(-c2cn3c(C(=O)Nc4ccc(F)cc4F)csc3n2)cc1	> 11.6	> 11.6	> 11.6	> 11.6	> 11.6	100	0
COc1ccccc1CC(=O)c1ccc(O)c(CN2CCCC(C)C2)c1O (stereo not drawn)	0.343 (≈ 0.928 µM)	3.63 (≈ 9.83 µM)	> 11.1	> 11.1	> 11.1	0	0

The next lines start with results.

IC50 (Plasmodium falciparum K1) [µg/mL]	IC50 [1] [µg/mL]	IC50 (Leishmania infantum) [µg/mL]	Structure (SMILES)	IC50 (Trypanosoma cruzi) [µg/mL]	IC50 [2] [µg/mL]	% Inhibition (Onchocerca ochengi) [%]	% Inhibition (Brugia malayi) [%]
> 12.6	> 12.6	> 12.6	CCSc1nnc(NC(=O)c2cc(=O)c(OCc3ccc(F)cc3)cn2C)s1	> 12.6	> 12.6	100	0
13.3 (≈ 30 µM)	0.382 (≈ 0.859 µM)	> 13.3	COc1ccc(-c2cn3c(CCC(=O)NCCc4c[nH]c5ccccc45)csc3n2)cc1	2.66 (≈ 5.99 µM)	> 13.3	100	20
> 12.7	4.22 (≈ 9.95 µM)	> 12.7	COc1ccc(-c2cn3c(CCC(=O)Nc4ccccc4SC)csc3n2)cc1	5.77 (≈ 13.6 µM)	> 12.7	100	20
> 10.7	> 10.7	> 10.7	Cc1cc(=O)[nH]c(-n2nc(C)c(CCC(=O)Nc3cc(C)on3)c2C)n1	> 10.7	> 10.7	100	20
> 13.1	5 (≈ 11.4 µM)	> 13.1	Cc1cc(=O)[nH]c(-n2nc(C)c(CCC(=O)Nc3ccc(F)c(C(F)(F)F)c3)c2C)n1	4.25 (≈ 9.73 µM)	> 13.1	100	20
> 11.7	> 11.7	> 11.7	O=C(CCc1csc(NC(=O)c2ccco2)n1)NCc1c(F)cccc1F	> 11.7	> 11.7	100	0
> 11.2	> 11.2	> 11.2	Cc1cc(NS(=O)(=O)c2c(C)noc2C)n(C2CCS(=O)(=O)C2)n1 (stereo not drawn)	> 11.2	> 11.2	100	0
> 11.9	4.69 (≈ 11.8 µM)	> 11.9	Cc1cc(-c2nnc(SCC(=O)Nc3cccc(C(F)(F)F)c3)o2)c(C)o1	> 11.9	> 11.9	100	0
> 12	> 12	> 12	CCOCC(=O)Nc1ccc(-c2nnc(N(C)c3ccc(OC)cc3)s2)cc1	> 12	> 12	100	0
> 10.6	> 10.6	> 10.6	COc1ccc(-c2cn3c(C(=O)Nc4cc(C)on4)csc3n2)cc1	> 10.6	> 10.6	100	0
> 11.3	3.11 (≈ 8.23 µM)	5.86 (≈ 15.5 µM)	COc1ccc(-c2cn3c(C(=O)Nc4cc(C)ccc4C)csc3n2)cc1	> 11.3	> 11.3	100	0
4.97 (≈ 10.4 µM)	0.412 (≈ 0.858 µM)	0.517 (≈ 1.08 µM)	Cc1cc(=O)[nH]c(-n2nc(-c3cccs3)cc2NC(=O)C2(c3ccc(Cl)cc3)CCCC2)n1	0.466 (≈ 0.971 µM)	0.682 (≈ 1.42 µM)	75	0
